Reference: ChEMBL document CHEMBL1156631 (J Med Chem, 2008)
Converted amounts (≈) assume the structure as drawn.

Legend:
Cannabinoid receptor 1 [1] = biological target: T1, Cannabinoid receptor 1 (Homo sapiens, UniProt P21554); test: Agonist activity at human CB1 receptor expressed in Sf9 cells by GTP-europium binding assay
Procedure, shortened: (§1)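 Membranes were from Sf9 insect cells cotransfected with CB1 or CB2 plus Gαi3 (Bmax 1.7 pmol/mL). Compound (0.01 nM–10 µM, 1% DMSO final) was added to buffer with Hepes, BSA, 10 mM MgCl2, 150 mM NaCl, 5 µM GDP, 10 nM GTP-europium, saponin and membranes (CB1 4.5 µg/well, CB2 14 µg/well). 100% efficacy was set by 3 µM reference agonist.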

Cannabinoid receptor 2 [2] = biological target: T2, Cannabinoid receptor 2 (Homo sapiens, UniProt P34972); test: Agonist activity at human recombinant CB2 receptor expressed in Sf9 cells by GTP-europium binding assay; procedure, shortened: as §1
Cannabinoid receptor 2 [3] = biological target: T2, Cannabinoid receptor 2; test: Agonist activity at human recombinant CB2 receptor expressed in Sf9 cells by GTP-europium binding assay relative to CP-55940
Procedure, shortened: as §1, with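 “µg/well). Incubation was 45 min at room temperature, then filtration and washing, with fluorescence read at 615 nm.” for “µg/well).”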

Cannabinoid receptor 1 [4] = biological target: T1, Cannabinoid receptor 1; test: Agonist activity at human recombinant CB1 receptor expressed in CHO-K1 cells assessed as inhibition of forskolin-stimulated intracellular cAMP level; type: functional, cell-based
Procedure, shortened: (§2)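 CHO-K1 cells stably expressing human or rat CB1 or CB2 were used. Compounds were diluted from DMSO into HBSS/HEPES/BSA buffer containing 60 µM forskolin, then combined with 5000 cells/well plus Alexa647 anti-cAMP antibody, 1 h at room temperature. A biotinylated-cAMP detection mix was added for another 1 h.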

Cannabinoid receptor 2 [5] = biological target: T2, Cannabinoid receptor 2; test: Agonist activity at human recombinant CB2 receptor expressed in CHO-K1 cells assessed as inhibition of forskolin-stimulated intracellular cAMP level; type: functional, cell-based; procedure, shortened: as §2
Cannabinoid receptor 2 [6] = biological target: T2, Cannabinoid receptor 2; test: Agonist activity at human recombinant CB2 receptor expressed in CHO-K1 cells assessed as inhibition of forskolin-stimulated intracellular cAMP level relative to CP-55940; type: functional, cell-based
Procedure, shortened: as §2, with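 “h. Emission at 665 nm gave concentration-response curves and EC50; Emax is expressed as a percentage of the reference agonist maximum.” for “h.”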

Cannabinoid receptor 1 [7] = biological target: Cannabinoid receptor 1 (Rattus norvegicus, UniProt P20272); test: Agonist activity at rat recombinant CB1 receptor expressed in CHO-K1 cells assessed as inhibition of forskolin-stimulated intracellular cAMP level; type: functional, cell-based; procedure, shortened: as §2
Cannabinoid receptor 2 [8] = biological target: T3, Cannabinoid receptor 2 (Rattus norvegicus, UniProt Q9QZN9); test: Agonist activity at rat recombinant CB2 receptor expressed in CHO-K1 cells assessed as inhibition of forskolin-stimulated intracellular cAMP level; type: functional, cell-based
T3 sequence (Q9QZN9 whole entry): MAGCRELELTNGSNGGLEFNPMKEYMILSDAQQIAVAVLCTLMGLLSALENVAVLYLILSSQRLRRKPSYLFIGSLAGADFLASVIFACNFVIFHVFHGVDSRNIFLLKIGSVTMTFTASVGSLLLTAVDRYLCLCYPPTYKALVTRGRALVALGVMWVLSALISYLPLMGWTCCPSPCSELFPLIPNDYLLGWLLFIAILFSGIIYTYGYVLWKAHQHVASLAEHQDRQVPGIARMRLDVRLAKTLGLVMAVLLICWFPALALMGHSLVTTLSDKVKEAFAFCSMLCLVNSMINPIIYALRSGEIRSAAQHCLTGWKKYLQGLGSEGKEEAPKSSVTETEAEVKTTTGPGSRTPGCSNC
Procedure, shortened: as §2, with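 “h. Emission at 665 nm gave concentration-response curves and EC50; Emax is expressed as a percentage of the reference agonist maximum.” for “h.”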

[9] = biological target: T4, Cannabinoid receptor 2 (Rattus norvegicus) (UniProt Q9QZN9); test: Agonist activity at rat recombinant CB2 receptor expressed in CHO-K1 cells assessed as inhibition of forskolin-stimulated intracellular cAMP level relative to CP-55940; type: functional, cell-based
T4 sequence (whole entry): T3 sequence (Q9QZN9 whole entry)
Procedure, shortened: as §2, with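 “h. Emission at 665 nm gave concentration-response curves and EC50; Emax is expressed as a percentage of the reference agonist maximum.” for “h.”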

[10] = Solubility in simulated intestinal fluid; type: physicochemical; details: read-out: Stability
[11] = Cmax in rat at 10 mg/kg, po; type: ADME, organism-based; design: dose 10 mg/kg, route oral; details: in vivo
[12] = (§3) AUC in rat at 10 mg/kg, po; type: ADME, organism-based, Plasma; design: dose 10 mg/kg, route oral; details: plasma
[13] = (§4) Oral bioavailability in rat at 10 mg/kg; type: ADME, organism-based; details: in vivo
[14] = Half life in rat at 10 mg/kg, po; type: ADME, organism-based; design: dose 10 mg/kg, route oral; details: in vivo
Cannabinoid receptor 1 [15] = biological target: T1, Cannabinoid receptor 1; test: Agonist activity at human recombinant CB1 receptor expressed in Sf9 cells by GTP-europium binding assay relative to CP-55940
Procedure, shortened: as §1, with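 “µg/well). Incubation was 45 min at room temperature, then filtration and washing, with fluorescence read at 615 nm.” for “µg/well).”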

Cannabinoid receptor 1 [16] = biological target: T1, Cannabinoid receptor 1; test: Agonist activity at human recombinant CB1 receptor expressed in CHO-K1 cells assessed as inhibition of forskolin-stimulated intracellular cAMP level relative to CP-55940; type: functional, cell-based
Procedure, shortened: as §2, with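 “h. Emission at 665 nm gave concentration-response curves and EC50; Emax is expressed as a percentage of the reference agonist maximum.” for “h.”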

[17] = biological target: Cannabinoid receptor 1 (Rattus norvegicus) (UniProt P20272); test: Agonist activity at rat recombinant CB1 receptor expressed in CHO-K1 cells assessed as inhibition of forskolin-stimulated intracellular cAMP level relative to CP-55940; type: functional, cell-based
Procedure, shortened: as §2, with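 “h. Emission at 665 nm gave concentration-response curves and EC50; Emax is expressed as a percentage of the reference agonist maximum.” for “h.”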

Rattus norvegicus [18] = test: Oral bioavailability in rat; type: ADME, organism-based; details: in vivo
[19] = Metabolic stability in human liver microsomes; type: ADME, Microsome; details: read-out: Stability
[20] = Metabolic stability in rat liver microsomes; type: ADME, Microsome; details: read-out: Stability
Rattus norvegicus [21] = test: Clearance in rat at 0.5 mg/kg, iv; type: ADME, organism-based; design: dose 0.5 mg/kg, route intravenous; details: in vivo
Rattus norvegicus [22] = test: as §3; type: ADME, organism-based, Plasma; design: dose 10 mg/kg, route oral; details: in vivo
Rattus norvegicus [23] = test: as §4; type: ADME, organism-based; details: in vivo
Cannabinoid receptor 2 [24] = biological target: T2, Cannabinoid receptor 2; test: Binding affinity to CB2 receptor
Cannabinoid receptor 1 [25] = biological target: T1, Cannabinoid receptor 1; test: Binding affinity to CB1 receptor

T2 sequence (P34972 whole entry): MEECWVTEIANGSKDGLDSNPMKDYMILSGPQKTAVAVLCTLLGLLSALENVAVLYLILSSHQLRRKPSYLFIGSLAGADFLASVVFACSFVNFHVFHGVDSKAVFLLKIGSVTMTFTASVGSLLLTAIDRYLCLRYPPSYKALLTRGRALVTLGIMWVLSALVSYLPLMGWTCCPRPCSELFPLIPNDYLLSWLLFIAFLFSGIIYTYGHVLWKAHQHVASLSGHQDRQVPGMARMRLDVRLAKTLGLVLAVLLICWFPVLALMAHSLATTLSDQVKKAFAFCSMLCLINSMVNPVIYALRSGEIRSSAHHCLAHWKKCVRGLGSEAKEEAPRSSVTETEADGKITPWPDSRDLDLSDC
Chain of Cannabinoid receptor 1 (Rattus norvegicus, UniProt P20272) (P20272 whole entry): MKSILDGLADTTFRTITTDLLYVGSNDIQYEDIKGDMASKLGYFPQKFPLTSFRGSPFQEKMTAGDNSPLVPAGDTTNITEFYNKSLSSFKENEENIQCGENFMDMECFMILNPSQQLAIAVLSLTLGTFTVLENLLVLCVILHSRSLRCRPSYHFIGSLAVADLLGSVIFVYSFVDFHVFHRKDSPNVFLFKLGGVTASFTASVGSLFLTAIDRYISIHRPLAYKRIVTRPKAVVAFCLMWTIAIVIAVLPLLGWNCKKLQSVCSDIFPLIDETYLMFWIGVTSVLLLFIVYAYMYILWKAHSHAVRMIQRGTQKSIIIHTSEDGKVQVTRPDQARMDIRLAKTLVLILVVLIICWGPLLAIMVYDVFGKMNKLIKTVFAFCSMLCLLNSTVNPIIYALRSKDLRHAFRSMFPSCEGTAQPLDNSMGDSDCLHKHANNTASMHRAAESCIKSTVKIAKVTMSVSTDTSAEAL
Chain of Cannabinoid receptor 1 (Rattus norvegicus) (P20272 whole entry): as above
T1 sequence (P21554 whole entry): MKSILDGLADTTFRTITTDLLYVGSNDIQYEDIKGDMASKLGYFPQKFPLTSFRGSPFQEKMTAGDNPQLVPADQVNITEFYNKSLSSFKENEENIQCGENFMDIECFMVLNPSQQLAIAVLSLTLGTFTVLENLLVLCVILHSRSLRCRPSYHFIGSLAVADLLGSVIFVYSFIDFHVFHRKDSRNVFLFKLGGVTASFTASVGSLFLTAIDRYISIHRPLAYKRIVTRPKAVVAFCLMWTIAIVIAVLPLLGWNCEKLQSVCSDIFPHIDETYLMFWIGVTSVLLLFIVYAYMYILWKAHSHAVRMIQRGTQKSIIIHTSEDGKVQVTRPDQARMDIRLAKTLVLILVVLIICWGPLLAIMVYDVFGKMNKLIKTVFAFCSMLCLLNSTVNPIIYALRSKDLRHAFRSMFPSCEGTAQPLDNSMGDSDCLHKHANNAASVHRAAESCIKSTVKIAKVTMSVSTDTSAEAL

Structure (SMILES)	EC50 (Cannabinoid receptor 1 [1])	EC50 (Cannabinoid receptor 2 [2])	Emax (Cannabinoid receptor 2 [3])	EC50 (Cannabinoid receptor 1 [4])	EC50 (Cannabinoid receptor 2 [5])	Emax (Cannabinoid receptor 2 [6])	EC50 (Cannabinoid receptor 1 [7])	EC50 (Cannabinoid receptor 2 [8])	Emax [9]	solubility [10]	Cmax [11]	half-life [14]	Emax (Cannabinoid receptor 1 [15])	Emax (Cannabinoid receptor 1 [16])	Emax [17]	microsomal CLint [19]	microsomal CLint [20]	also measured
N#Cc1cc(NC(=O)CCc2nc(-c3ccc(F)cc3Cl)no2)cnc1OCC(F)(F)F	> 10000 nM	14 nM	110%	> 1000 nM	31 nM	97%	> 1000 nM	3.1 nM	100%	24 µg/mL (≈ 51.1 µM)	3400 ng/mL	3.1 h						AUC [12]: 21000 ng·h/mL; bioavailability [13]: 36%
Fc1ccc(-c2noc(CCCNc3cnc4ccc(Cl)cc4c3)n2)c(Cl)c1	220 nM	1.7 nM	110%	560 nM	2.2 nM	94%	77 nM	1.3 nM	90%	87 µg/mL (≈ 208 µM)	8400 ng/mL	5.1 h	51%	88%	85%			AUC [12]: 43000 ng·h/mL; bioavailability [13]: < 100%
CCn1c2ccccc2c2cc(NC(=O)CCc3nc(-c4ccccc4F)no3)ccc21	> 10000 nM		100%	> 1000 nM		93%	> 1000 nM	33 nM	91%	2 µg/mL (≈ 4.67 µM)	100 ng/mL	1.6 h				274 µL/min/mg	198 µL/min/mg	F (Rattus norvegicus [18]): 13%; CL (Rattus norvegicus [21]): 20 mL/min/kg; AUC (Rattus norvegicus [22]): 460 ng·h/mL; F (Rattus norvegicus [23]): 13%
O=C(CCc1nc(-c2ccc(F)cc2Cl)no1)Nc1cnc2ccc(Cl)cc2c1	0.9 nM	1400 nM	110%	710 nM	0.5 nM	99%	130 nM	11 nM	97%				82%	57%	99%	< 100 µL/min/mg	< 100 µL/min/mg	
O=C(CCc1nc(-c2ccc(F)cc2Cl)no1)Nc1cnc2ncc(Cl)cc2c1	2300 nM	3.3 nM	110%	> 1000 nM	0.6 nM	97%	220 nM	0.4 nM	100%				43%	30%	100%	< 100 µL/min/mg	< 100 µL/min/mg	
Cc1ccc2c(=O)c(C(=O)NC3CCCCC3)cn(Cc3ccc(F)cc3)c2n1																		Ki (Cannabinoid receptor 2 [24]): 5.5 nM; Ki (Cannabinoid receptor 1 [25]): 15 nM
O=C(CCc1nc(-c2ccc(F)cc2Cl)no1)Nc1nnc(N2CCCCC2)s1	211 nM	1.2 nM	98%	> 1000 nM	0.8 nM	98%	220 nM	1.1 nM	98%				47%	38%	87%	< 100 µL/min/mg	< 100 µL/min/mg	
Fc1ccc(-c2noc(CCCNc3cnc4ccc(OC(F)(F)F)cc4c3)n2)c(Cl)c1	1100 nM	0.015 nM	110%	850 nM	2.3 nM	110%	130 nM	1.3 nM	130%	49 µg/mL (≈ 105 µM)			81%	78%	120%			
Fc1ccc(-c2noc(CCCOc3cnc4ccc(Cl)cc4c3)n2)c(Cl)c1	1100 nM	7.2 nM	110%	990 nM	3.6 nM	99%	83 nM	5.1 nM	99%				92%	48%	98%			
O=C(CCc1nc(-c2ccc(F)cc2Cl)no1)Nc1nc2ccc(OC(F)(F)F)cc2s1	1900 nM	3 nM	120%	> 1000 nM	6.5 nM	99%	> 1000 nM	6.9 nM	98%				36%	36%	21%	< 100 µL/min/mg	< 100 µL/min/mg	
O=C(CCc1nc(-c2ccc(F)cc2Cl)no1)Nc1ccc(C(F)(F)F)cc1Cl	> 10000 nM	370 nM	41%								100 ng/mL	1.6 h						AUC [12]: 460 ng·h/mL; bioavailability [13]: 13%
